Measurements from different studies.
Lines come from different studies, so protocols differ.
Target: Serine/threonine-protein kinase PAK 3 (PAK3, Homo sapiens, UniProt O75914)

Structure (SMILES) | read-out | technique | concentration | remaining binding [%]
O=C(Nc1ccc(Oc2ccc(F)cc2)cc1)N1CCc2ncccc2[C@H]1c1ccc(F)cc1 | cell-free assay | competition with immobilised ligand | 1 µM | 100
C[C@@H](c1ccc(-n2cnc3c(N)ncnc32)cc1)N1CCc2nn(C)c(Cc3ccccc3)c2C1=O | binding | competition with immobilised ligand | 0.1 µM | 71
CC1CCCN1c1nccc(-c2cnn3ncccc23)n1 (centres unmarked) | binding |  | 1 µM | 100
O=C1NC(c2ccccn2)Sc2ccccc21 (centres unmarked) | cell-free assay | competition with immobilised ligand | 1 µM | 83
CCN1CCN(Cc2ccc(C(=O)Nc3ccc(C)c(Oc4ccc5c(c4)CC(=O)N5)c3)cc2C(F)(F)F)CC1 | binding | competition with immobilised ligand | 1 µM | 98
O=C(NCCCN1CCOCC1)c1ccc(Nc2nccc(-c3cc4ccccc4s3)n2)cc1 | binding | competition with immobilised ligand | 1 µM | 71
C[C@@H]1CCN(c2nccc(-c3cnn4ncccc34)n2)C1 | binding |  | 1 µM | 85
C[C@H](c1cccc(C#N)c1)n1cc(Cl)cc(C(N)=O)c1=N | cell-free assay | competition with immobilised ligand | 1 µM | 88
Nc1ncc2c(n1)-c1c([nH]c3ccc(C#CC4CC4)cc13)CCCC2 | binding | competition with immobilised ligand | 1 µM | 90
CC(=O)Nc1c(C(C)=O)c(=O)n(C)c2nc(-c3ccc(Cl)cc3Cl)c(-c3ccc(Cl)cc3)cc12 | cell-free assay | competition with immobilised ligand | 1 µM | 100
O=C(Nc1c[nH]nc1C(=O)NC1CCNCC1)c1cc(F)cc(F)c1 | binding | competition with immobilised ligand | 1 µM | 98
CCC(=N\O)/C(C)=C/c1ccc(F)cc1 | cell-free assay | competition with immobilised ligand | 1 µM | 89
F[C@@H]1CCN(c2nccc(-c3cnn4ncccc34)n2)C1 | binding |  | 1 µM | 100
CNC(=O)[C@@H]1CC[C@@H](n2c(-c3ccc4cnccc4c3)nc3ccc(C(=O)NCc4cccc(C(N)=O)c4)cc32)C1 | binding | competition with immobilised ligand | 1 µM | 95
CN(c1nccc(-c2cnn3ncccc23)n1)C1CC1 | binding |  | 1 µM | 100
Cc1c(NC(=O)c2cc(C(N)=O)nc3cc(F)ccc23)c(C(F)(F)F)nn1Cc1ccc(C(C)(C)C)cc1 | cell-free assay | competition with immobilised ligand | 1 µM | 100
CN(C)c1nccc(-c2cnn3ncccc23)n1 | binding |  | 1 µM | 100
O=C(c1ccc(Nc2ncc(Cl)c(-c3ccc(Cl)s3)n2)cc1)N1CCC(N2CCCC2)CC1 | binding | competition with immobilised ligand | 1 µM | 38
Cc1cnn2ncc(-c3ccnc(N(C)C)n3)c2c1 | binding |  | 1 µM | 100
O=C(c1ccc(Nc2ncc(Cl)c(-c3cc4ccccc4s3)n2)cc1)N1CCC(N2CCCC2)CC1 | binding | competition with immobilised ligand | 1 µM | 8.4
